Test results: publication PMC6399515 (Insect Biochemistry and Molecular Biology, 2016)

What was measured:
[1] = tested on: all mosquito P450s of the panel except CYP6Z2 and CYP6P2 (CYP6M2, CYP6P3, CYP6P4, CYP9J5); test: in vitro; conditions: Anopheles gambiae
[2] = tested on: An. gambiae Kisumu strain; test: Glass tube assay, ovary development of adult females, Kisumu strain; type: in vivo, Anopheles gambiae
Outline: (§1)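 Borosilicate glass tubes were coated with PPF at 0.55, 2.75 or 5.5 mg/m2, with an acetone-only tube as control, and used the day they were made. Per concentration, two groups of fifteen 5–7-day-old females (n = 30) were acclimated 60 min, then exposed 3 min. They were held 24 h on 10% sucrose, then five days in the insectary. Ovaries were dissected and scored normal or abnormal.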

[3] = tested on: CYP6P family and CYP6Z2; conditions: Anopheles gambiae, pH 7.4
[4] = tested on: An. gambiae Tiassalé strain; test: Glass tube assay, ovary development of adult females, Tiassalé strain; type: in vivo, Anopheles gambiae
Outline: as §1

[5] = 3 min exposure, half of 5.5 mg/m^2

For `CC(COc1ccc(Oc2ccccc2)cc1)Oc1ccccn1` (stereo not shown) [PPF, pyriproxyfen], the IC50 ([1]; pH 7.4, IC50 of DEF activity) was over 10 µM, the IC50 ([1]; pH 7.4, category of inhibition of DEF metabolism) was over 10 µM and the mosquitoes sterilized ([2]; 3 min exposure to 5.5 mg/m^2) was “completely sterilized”. For the same compound, the mosquitoes sterilized [2, 5] was 76%, the PPF depletion [3] was 58–100% and the mosquitoes sterilized ([4]; 3 min exposure to 5.5 mg/m^2) was 75%. The “impact on ovary development” value [4, 5] was “no impact”.
